An excerpt weighted towards active compounds, which were near 2% of everything screened.
HCV core dimer = inhibitors of HCV core protein dimerization, primary screen, biochemical, TR-FRET, high-throughput. TR-FRET GST/Flag-core106 dimerization, 1536-well. inhibition, % at 5 µM. 300,000 tested, 0.33% active. AID 1899, 2009;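 active = inhibition above the mean of all tested compounds plus 3 SD, set per screening campaign, cut at about 45% in these data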
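Assay system: GST-tagged and Flag-tagged HCV core protein residues 1-106 / Times: compound-protein-antibody incubation 4 h at 22.5 °C / Signal: time-resolved FRET, ex 340 nm, em 617 and 671 nm / Evaluation: % inhibition based on acceptor/donor emission ratio / Benchmarks: wells lacking GST-core106 and wells with excess unlabelled core106 / Repeats: singlicate, one well per compound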
NS3 helicase inh = inhibitors of HCV NS3 helicase, primary screen, biochemical, Cy5 molecular beacon fluorescence | inhibition, % at 10.9 µM | Hepatitis C virus NS3 helicase | NS3 helicase DNA unwinding | 290,000 tested, 0.56% active;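 active = inhibition above the mean of all tested compounds plus 3 SD, set per campaign, cut at about 35% in these data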;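 note: 0% = DMSO wells and 100% = thioflavine S control wells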
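Material: hepatitis C virus NS3 helicase domain fragment enzyme; measured by: Cy5 fluorescence, 0 and 60 min reads; control set: DMSO and thioflavine S; incubation: 60 min unwinding reaction at 25 °C after ATP addition; read-out basis: % inhibition from 60/0 min fluorescence ratio, DMSO 0%, thioflavine S 100%; repeats: singlicate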
FID counter = compounds displacing fluorescent DNA intercalator, primary screen, artefact control for HCV NS3 helicase inhibitor project, biochemical, FID fluorescence. 290,000 tested, 0.17% active. DNA fluorescent intercalator displacement. inhibition, % at 7.9 µM; in the data active = inhibition above about 37%;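 note: 0% = vehicle and 100% = reference compound; higher means more ethidium bromide displaced from hairpin DNA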
PABP polyA inh = PABP poly(A) RNA binding inhibitors, primary screen, biochemical, fluorescence polarization, uHTS; Polyadenylate-binding protein 1 (Homo sapiens), P11940; inhibition, % at 35 µM; 290,000 tested, 1% active; AID 2014, 2009;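 note: calls also rest on retests at 20 µM and on dose response follow-up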
Target sequence (P11940 whole entry, looked up): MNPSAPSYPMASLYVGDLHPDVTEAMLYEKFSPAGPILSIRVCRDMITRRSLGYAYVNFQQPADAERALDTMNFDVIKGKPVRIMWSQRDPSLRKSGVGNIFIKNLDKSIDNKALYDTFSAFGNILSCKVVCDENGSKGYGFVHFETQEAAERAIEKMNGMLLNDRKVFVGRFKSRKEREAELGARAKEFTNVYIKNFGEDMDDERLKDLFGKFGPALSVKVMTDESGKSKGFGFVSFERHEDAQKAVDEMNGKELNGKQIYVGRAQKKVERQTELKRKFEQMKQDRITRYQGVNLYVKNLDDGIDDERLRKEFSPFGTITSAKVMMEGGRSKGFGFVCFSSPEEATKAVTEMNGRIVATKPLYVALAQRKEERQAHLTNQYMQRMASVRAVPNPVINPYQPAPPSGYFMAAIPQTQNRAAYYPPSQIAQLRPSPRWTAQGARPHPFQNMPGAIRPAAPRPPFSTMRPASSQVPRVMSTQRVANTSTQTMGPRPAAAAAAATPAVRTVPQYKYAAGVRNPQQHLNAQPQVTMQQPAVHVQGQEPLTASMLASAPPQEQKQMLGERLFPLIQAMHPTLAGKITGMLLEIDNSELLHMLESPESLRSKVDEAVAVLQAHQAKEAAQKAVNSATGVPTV
PABP1 MLLE inh = inhibitors of PABP1 MLLE–PAM2 peptide binding, primary screen, biochemical, fluorescence polarization, FITC-PAM2, GST-MLLE; 360,000 tested, 0.36% active; Polyadenylate-binding protein 1 (Homo sapiens), P11940; inhibition, % at 20 µM; in the data active = inhibition above about 35%, passing the limit was not always enough;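 note: plate controls were DMSO wells with GST-MLLE for no effect and wells lacking GST-MLLE protein for full effect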
eIF4H inh = human eIF4H binding inhibitors, primary screen, translation initiation inhibitor project, biochemical, uHTS, fluorescence polarization; Eukaryotic translation initiation factor 4H (Homo sapiens), Q15056; eIF4H fluorescence polarization binding assay; inhibition, % at 35 µM; 290,000 tested, 0.94% active; AID 2012, 2009;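 note: calls also rest on retests at 20 µM and on dose response follow-up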
Active calls of the source: *; ? = inconclusive; / = no result shown; + = active, no number. Unless noted, the rule behind the calls is not given here.

SMILES | HCV core dimer | NS3 helicase inh | FID counter | PABP polyA inh | PABP1 MLLE inh | eIF4H inh
O=C(/C=C/c1ccco1)Nc1nc(-c2ccccn2)cs1 | 17 | 13 | -13 | -19 | -28 | 88
CCCc1ccc(-c2cc(C(=O)N/N=C/c3ccc([N+](=O)[O-])o3)c3ccccc3n2)cc1 | 26 | 10 | -17 | 7 | 8 | 46
Cc1ccn2c(NC3CCCC3)c(-c3cccs3)nc2c1 | -12 | -5 | -5 | + | 3 | 53*
Cc1cc(NC(=O)CSCC(=O)N(C)Cc2ccc(Cl)c(Cl)c2)no1 | -4 | 5 | -13 | 55* | -3 | 29
CCOC(=O)CSc1nc(N)c(C#N)c(-c2ccc(OC)cc2)c1C#N | 16 | -11 | -4 | 0 | -89 | 0
Nc1ccn([C@@H]2O[C@H](C(=O)NCc3ccc4c(c3)OCO4)[C@@H](O)[C@H]2O)c(=O)n1 | / | / | / | / | 5 | /
Cc1ccc(S(=O)(=O)NNC(=O)c2cccnc2)cc1 | -3 | 3 | 5 | 16 | 0 | 8
COc1ccc(C(=O)NC2=NCCS2)cc1S(=O)(=O)N1CCOCC1 | / | / | / | / | 4 | /
CC(=O)N(Cc1ccccc1)c1c(N)nc(N)[nH]c1=O | 7 | / | / | / | 6 | /
C=CCN1C(=O)/C(=C\c2ccc(Cl)cc2)N=C1SCC(=O)NC1CCCCC1 | 1 | -2 | -3 | -4 | 40* | 0
O=C(OCC(=O)N1CCC(c2ccccc2)=N1)c1ccc([N+](=O)[O-])s1 | 2 | / | / | / | 4 | /
CC1CCCCC1NC(=O)CCCn1c(=S)[nH]c2ccsc2c1=O (centres undefined) | -2 | 3 | -24 | 3 | -11 | -21
O=C(Cn1c(=O)n(Cc2ccco2)c(=O)c2c3c(sc21)CCCCC3)c1ccccc1 | 72* | 26 | -37 | 36* | -16 | 74*
O=S(=O)(c1cccc2ccccc12)N1CCC2CC1c1cc(-c3ccc4c(c3)OCO4)ccc12 (centres undefined) | / | / | / | / | 3 | /
COc1ccc(-n2c(SCC(N)=O)nnc2-c2ccc(NS(=O)(=O)c3ccc(C)cc3)cc2)cc1 | 6 | -15 | -34 | -1 | -27 | -4
NC(=O)C1=CC2C3C=CC2(O)C(=O)OC3O1 (centres undefined) | / | / | / | / | -9 | /
CN(C)CCCNS(=O)(=O)c1ccc(N2CCC(c3ccc(Cl)cc3)=N2)cc1 | -15 | -19 | 37* | -16 | / | -2
Cn1cccc1Cc1nnc(SCC(=O)NCC2CCCO2)n1CCc1ccccc1 (centres undefined) | 2 | 5 | -32 | -1 | -35 | 1
O=C(NC(C(=O)N/N=C/c1cc([N+](=O)[O-])ccc1O)c1n[nH]c(=O)c2ccccc12)c1ccccc1 (centres undefined) | 0 | 11 | 0 | 15 | 11 | 25
O=C(CSc1nnc(-c2ccc(OC(F)F)cc2)o1)NC(=O)NCc1ccco1 | 16 | 5 | -10 | 31 | -129 | 66*
Cc1cc(C)c2c(=O)c(C#N)coc2c1 | 5 | 3 | -4 | -10 | 39* | -8
COc1nc(-c2ccccc2)cc(-c2ccccc2)n1 | 10 | -2 | -12 | 84* | -13 | +
Brc1ccc(-c2csc(/N=C/N3CCCC3)n2)cc1 | 7 | -13 | -12 | 67* | 11 | +
CC1(C)CCC[C@@]2(C)CC=C(C(=O)O)[C@@H]3C[C@]312 | 0 | / | / | / | -13 | /
CCOC(=O)CNC(=O)CSc1nc(-c2cccc(C)c2)ns1 | 0 | 5 | -7 | 12 | 41* | 5
COCCN(C(=O)COC(=O)c1cc2c(s1)CCC2)c1c(N)n(Cc2ccccc2)c(=O)[nH]c1=O | 69* | / | / | / | -17 | /
CCCCNC(=O)c1ccccc1SCc1c(C)noc1C | 0 | 0 | -9 | -16 | 6 | -9
Cc1cc(=O)[nH]c(SCC(=O)Nc2ccc(C(=O)O)cc2)n1 | 2 | 12 | -5 | 7 | 47* | 0
